Screening data (PubChem)
T cruzi inh: T. cruzi replication inhibition; inhibition, % (no concentration beside the values); hit rate 1.4% among 300,000; T. cruzi beta-gal in NIH3T3, luminescence, 90 h;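 active = mean inhibition across valid replicates above about 55%, limit read from the data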;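 note: signal also drops with host cell toxicity which is not excluded here; 0% = plate median of DMSO wells and 100% = zero luminescence signal; higher percent means less beta-gal luminescence so fewer parasites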
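Incubation – ≥90 h infection period, 3 h prior cell attachment · System – NIH/3T3 fibroblasts plus reporter T. cruzi · Doses – compound pinned at 50 nL/well, DMSO · Read-out basis – percent inhibition of parasite-derived β-gal signal · Signal – luminescent β-galactosidase signal after 60 min lysis · Also added – 5000 T. cruzi trypomastigotes/well · Medium – Low-serum DMEM with 2% FBS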
HSF1 inh: HSF1 inhibition | NIH3T3-HGL HSE-luciferase, MG132-induced, luminescence 8 h; active compounds read low | activity change, negative = inhibition, % at 7.5 µM (by protocol) | hit rate 0.77% among 300,000;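 active = more than half of replicate wells show activity change below -50%, luminescence cut by over half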;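 note: luciferase reports HSF-1 transcriptional activity via heat shock element; 0% = median of DMSO wells and -100% = zero luminescence signal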
Jurkat NFkB inh: lowers PMA/ionomycin-induced NF-kB signal in Jurkat cells; PMA/ionomycin-induced NF-kB luciferase reporter, luminescence; hit rate 0.53% among 330,000; AID 435003; inhibition, % at 4 µM; in the data active = inhibition above about 50%
GPR7 antag: blocks human GPR7 receptor signaling. hit rate 1.1% among 290,000. AID 1861. P48145. GPR7-expressing cells, fluorescence antagonist assay. inhibition, % at 4.4 µM; in the data active = inhibition above about 16%, passing the limit was not always enough;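 note: cells stimulated with the agonist NPW; 0% = agonist with vehicle and 100% = vehicle without agonist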
Target sequence (P48145 whole entry, looked up): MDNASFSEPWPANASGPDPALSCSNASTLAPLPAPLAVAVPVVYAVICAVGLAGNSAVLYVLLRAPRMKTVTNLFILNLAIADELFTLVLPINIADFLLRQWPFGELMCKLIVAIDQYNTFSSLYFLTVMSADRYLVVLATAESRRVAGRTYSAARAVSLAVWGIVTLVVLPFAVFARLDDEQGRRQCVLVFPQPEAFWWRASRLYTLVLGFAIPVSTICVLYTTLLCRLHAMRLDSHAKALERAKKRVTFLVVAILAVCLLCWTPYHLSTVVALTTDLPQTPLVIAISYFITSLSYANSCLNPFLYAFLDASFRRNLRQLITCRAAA
HSF1 activator: increases HSF-1 driven luciferase reporter signal. activation, % at 9 µM. NIH3T3-HGL HSF-1 luciferase reporter, MG132, 8 h; 100% = twice DMSO control signal. hit rate 1.7% among 300,000;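 active = mean replicate activation of at least 50% with a set share of replicates each reaching 50%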;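 note: 0% = median of the neutral control wells and 100% = twice that signal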
697 NFkB inh: inhibitors of the PMA/ionomycin-induced NF-kB reporter in 697 B cells; 697 B-cell NF-kB luciferase reporter, 16 h; inhibition, % at 4 µM; hit rate 0.33% among 330,000; in the data active = inhibition above about 35%
* = called active by the depositor. Rows were chosen to be rich in hits. Some 4.8% of all compounds tested hit in one or more screens of this group.

CC(C)CCc1noc(CN(C)CC2CCN(Cc3ccccc3)CC2)n1 was read as T cruzi inh 55.0*, HSF1 inh -6.2, Jurkat NFkB inh -0.5, GPR7 antag -1.8, HSF1 activator -4.9 and 697 NFkB inh -2.5.
For CN1CCN(CCCNC(=O)CCC(=O)N2CCOc3ccccc32)CC1 the results were T cruzi inh -28.2, HSF1 inh -12.3, Jurkat NFkB inh 3.2, GPR7 antag -5.9, HSF1 activator -25.7 and 697 NFkB inh -14.2.
`CC(=NNC(=S)SCc1ccccc1)c1ccccn1` gave HSF1 inh 95.2* and HSF1 activator 95.2*.
For Nc1nc2ccccc2cc1-c1cccs1 the results were T cruzi inh 8.0, HSF1 inh 9.9, Jurkat NFkB inh -48.5, GPR7 antag 18.8, HSF1 activator 53.2* and 697 NFkB inh -65.4.
Cc1ccc(-c2nn(C)c(=O)c3ccccc23)cc1S(=O)(=O)NCCN(C)C was read as T cruzi inh 38.4, HSF1 inh -61.1*, Jurkat NFkB inh -27.1, GPR7 antag -2.4, HSF1 activator -67.3 and 697 NFkB inh -13.7.
For Cn1cnc([N+](=O)[O-])c1NC(C)(C)C the results were T cruzi inh -12.0, HSF1 inh -1.7, Jurkat NFkB inh -7.5, GPR7 antag -5.2, HSF1 activator -24.0 and 697 NFkB inh 4.4.
Cc1[nH]c2ccccc2c1-c1nc2ccccc2[nH]c1=O was read as T cruzi inh -13.8, HSF1 inh 11.5, Jurkat NFkB inh -0.9, GPR7 antag -2.1, HSF1 activator 5.2 and 697 NFkB inh 2.7.
Screening CC(=O)c1ccc(Nc2c3c(nc4ccccc24)CCCC3)cc1 returned T cruzi inh -1.1, HSF1 inh 21.7, Jurkat NFkB inh 40.1, GPR7 antag -2.1, HSF1 activator 66.4* and 697 NFkB inh -17.6.
For COc1cccc(NC(=O)CCc2nnc3ccc(N4CCN(c5cccc(OC)c5)CC4)nn23)c1 the results were T cruzi inh 5.2, HSF1 inh 14.8, Jurkat NFkB inh 2.0, GPR7 antag -6.9, HSF1 activator 6.1 and 697 NFkB inh -15.7.
`CCn1c(=O)c2ccccc2n2c(SCC(N)=O)nnc12` gave T cruzi inh -7.6, HSF1 inh -6.5, Jurkat NFkB inh -0.9, GPR7 antag -15.7, HSF1 activator -26.2 and 697 NFkB inh 1.6.
CCOC(=O)N/C(N)=N/c1nc2ccccc2s1 was read as T cruzi inh 9.3, HSF1 inh 23.4, Jurkat NFkB inh -148.7, GPR7 antag -10.3, HSF1 activator 52.8* and 697 NFkB inh -145.4.
CCOC(=O)Cn1nc(-c2ccc(F)cc2)oc1=O was read as T cruzi inh -12.7, HSF1 inh 2.8, Jurkat NFkB inh 6.3, GPR7 antag -1.5, HSF1 activator 4.2 and 697 NFkB inh 4.2.
`O=c1cc(-c2ccccc2)c2ccc(O)cc2o1` gave T cruzi inh 18.3, HSF1 inh -51.4*, Jurkat NFkB inh 3.1, HSF1 activator -58.2 and 697 NFkB inh 4.5.
Screening Cc1ccc(S(=O)(=O)N(CC(=O)Nc2cccnc2)c2ccccc2C)cc1 returned T cruzi inh -6.5, HSF1 inh 3.9, Jurkat NFkB inh -13.1, GPR7 antag -7.3, HSF1 activator -9.3 and 697 NFkB inh -4.0.
O=C(CCN1CCN(C/C=C/c2ccccc2)CC1)Nc1ccccc1 was read as T cruzi inh 56.2*, HSF1 inh -3.6, Jurkat NFkB inh -26.3, GPR7 antag 4.8, HSF1 activator -1.0 and 697 NFkB inh -38.2.
`COc1ccc2[nH]c3c(c2c1)CCN1C(=O)C(CC(=O)NCCc2ccccn2)C[C@H](C(=O)N(C(C)C)C(C)C)[C@@]31C` (stereo not given in full) gave 697 NFkB inh 17.7.
Screening O=C(N/N=C(\c1ccccc1)c1cccnc1)c1cc(O)ccc1O returned T cruzi inh 65.3*, HSF1 inh -1.6, Jurkat NFkB inh -1.9, GPR7 antag -14.7, HSF1 activator -0.2 and 697 NFkB inh 16.4.
`CC(=O)Nc1ccc(N/C=C/C(=O)C(C)(C)C)cc1` gave T cruzi inh 8.2, HSF1 inh 34.7, Jurkat NFkB inh 5.7, GPR7 antag -16.6, HSF1 activator 62.6* and 697 NFkB inh 6.7.
CCCc1c(-c2ccc(O)cc2)nn(-c2ccc(O)cc2)c1-c1ccc(O)cc1 was read as T cruzi inh -3.8, HSF1 inh 5.3, Jurkat NFkB inh 8.7, HSF1 activator 2.7 and 697 NFkB inh 16.4.
`CCCn1c(-c2cccs2)nc2c1c(=O)[nH]c(=O)n2Cc1ccccc1` gave T cruzi inh 30.7, HSF1 inh 9.6, Jurkat NFkB inh -1.6, GPR7 antag -8.7, HSF1 activator 29.4 and 697 NFkB inh 1.2.
Screening O=[N+]([O-])c1ccc(C[n+]2cccc3c4ccccc4ccc32)cc1 returned T cruzi inh -3.0, HSF1 inh -12.5, Jurkat NFkB inh 10.5, GPR7 antag -16.3, HSF1 activator 3.6 and 697 NFkB inh 2.4.
Screening CC1(c2ccc(Cl)cc2)NC(=O)N(CC(=O)NC2CCCCC2)C1=O (stereo not given) returned Jurkat NFkB inh 2.6 and 697 NFkB inh 10.0.
For Cc1cc(N2CCCC2)c(F)cc1/C=C\[N+](=O)[O-] the results were T cruzi inh 12.7, HSF1 inh 160.0, GPR7 antag 10.8 and HSF1 activator 207.1*.
Screening COc1ccc(CNCCS(=O)(=O)NN2CCOCC2)cc1 returned 697 NFkB inh 3.6.
For COc1ccc(-c2nc(CNS(=O)(=O)c3ccc(OC)c(OC)c3)cs2)cc1 the results were T cruzi inh -7.5, HSF1 inh -62.6*, Jurkat NFkB inh 4.6, GPR7 antag -7.0, HSF1 activator -70.4 and 697 NFkB inh 5.4.
`COc1ccc2[nH]c3c(=O)n(CCCC(=O)NC4CCC(C)CC4)c(=S)[nH]c3c2c1` (stereo not given) gave T cruzi inh 6.8, HSF1 inh 1.2, Jurkat NFkB inh -5.7, GPR7 antag -1.7, HSF1 activator 13.1 and 697 NFkB inh 12.7.
`COc1ccc(-c2cc(-c3ccccc3)c(C#N)c(S(C)(=O)=O)n2)cc1` gave T cruzi inh 19.5, HSF1 inh 54.2, Jurkat NFkB inh 8.1, GPR7 antag -1.0, HSF1 activator 70.6* and 697 NFkB inh 29.7.
